Reference: ChEMBL document CHEMBL4513216, “Probing the Open Global Health Chemical Diversity Library for Multistage-Active Starting Points for Next-Generation Antimalarials” (ACS Infect Dis, 2020)

Assay: Toxicity liver stage against HepG2, at 10uM
Format: cell-based
Parameters: test concentration 10 uM, cell line HepG2-A16-CD81EGFP
Conditions: human, HepG2-A16-CD81EGFP cells; read-out: INHIBITION
How it was run: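 Uninfected HepG2-A16-CD81EGFP cells, 3 × 10^3 per well, 1536-well, plated on prespotted compound at 10 μM final, parasite-free screening media added to match infected plates; puromycin 10 μM positive, DMSO 0.5% negative; run in parallel with 48 h PbLuc assay at 37 °C, 5% CO2; viability by CellTiter-Glo luminescence, normalized to controls.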

SMILES | cytotoxicity at 10 µM [%]
CC(=O)C1(c2ccccc2)CCN(C(=O)c2ccc3nnnn3c2)CC1 | 20.1
O=C(Nc1cnc2n1CCCC2)C1CCNCC1 | 4.25
OC(c1ccccc1)c1cn(C2CCN(Cc3nccs3)CC2)nn1 (centres undefined) | 7.44
COCCN1CCC(c2nc3c([nH]2)CC(C)(C)CNC3=O)CC1 | -3.13
CC(C)n1cnnc1CN(C)C(=O)c1cccnc1O | 2.1
CC(C(=O)O)N1CC2(CCC1=O)CCN(C/C=C/c1ccccc1)CC2 (centres undefined) | -1.72
COCc1noc(CN2CC(=O)N(C)c3ccccc3C2=O)n1 | -6.3
Cc1cccc(C)c1OC1CN(C(=O)C2CC(=O)N(C(C)(C)C)C2)C1 (centres undefined) | 0.213
CCCN1CCCC2(CCN(S(=O)(=O)c3cccnc3)C2)C1=O (centres undefined) | -2.3
CCc1nnc(CNC(=O)c2cc3c(nc2OC)CCC3)s1 | 0.156
Cc1cnccc1CN(C)Cc1c[nH]nc1-c1ccc(F)cc1F | -5.93
CCc1nn(C)c(Cl)c1CN1CCCC(c2cc(O)nc(C)n2)C1 (centres undefined) | -2.37
CC1(C)CNC(=O)c2nc(-c3ccccc3)[nH]c2C1 | -7.28
CCC(C)N(Cc1cccnc1)C(=O)c1ccc(NS(=O)(=O)CC)cc1 (centres undefined) | 7.1
O=C(O)C(c1ccc(O)cc1)N1CCC(N2CCSCC2)CC1 (centres undefined) | 0.646
CCN1CCN(C[C@@H]2CN(Cc3cnc(C(C)C)nc3)C[C@@H]2CO)CC1 | -6.79
CNc1ncc(CN(C)C(=O)c2cccc(Cn3cccn3)c2)cn1 | 1.32
COCc1noc(-c2ccc(N3CCCC3c3ccc(F)cc3)nc2)n1 (centres undefined) | 5.79
Cc1nc(O)cc(CN2C[C@H](NC(=O)C3CCC3)[C@@H](C3CC3)C2)n1 | 0.675
N#Cc1c(SCCN2CCCCCC2)sc2c(O)cc(O)nc12 | -10.5
CCC1(c2ccc(NS(=O)(=O)N(C)C)cc2)CCC(=O)NC1=O (centres undefined) | -7.19
CCC(O)CN1CCN(C(=O)Cc2ccccc2Cl)CC1 (centres undefined) | -7.98
CN1CCCC1CNC(=O)CCCOc1ccc(I)cc1 (centres undefined) | -14
Cc1ncc2c(n1)CN(CC(=O)Nc1nncs1)CC2 | -10.8
CCc1nnc2n1CCN(Cc1ccc3c(c1)OCCO3)C2 | -6.61
Cc1c(C(=O)N2CCCC2c2cnn(C)c2)nnn1-c1ccccc1 (centres undefined) | -11.4
O=C(c1ccc(OCC2CC2)nc1)N1CCCC(n2cncn2)C1 (centres undefined) | -3.25

SMILES | cytotoxicity at 10 µM [%]
CC(=O)c1cccc(OCCCC(=O)NCC2CCCN2C)c1 (centres undefined) | 0.71
Cc1cn2c(n1)CCC(NC(=O)c1ccc(CS(C)(=O)=O)cc1)C2 (centres undefined) | -2.19
Cc1cnc(CN2CCOC(Cn3nc(C)nc3C)C2)cn1 (centres undefined) | 1.46
COc1cc(C(=O)Nc2c(C)noc2C)ccc1C | -15
Cc1cc(CN2CCN(C(=O)NCc3ccc(C)s3)CC2)no1 | -2.84
CC(Cn1cccn1)NC(=O)N1CCN(Cc2cccs2)CC1 (centres undefined) | 2.31
COc1cc(C(=O)NC(CC(=O)O)c2cccs2)cc(Cl)c1OC (centres undefined) | 4.31
CCn1ncc2c1CCCC2NCc1cccc2c1OCCO2 (centres undefined) | 1.71
CC(C)c1nc2n(n1)CC(NCc1nnc(C(C)C)o1)CC2 (centres undefined) | -4.13
CCOCC(O)CN1CCN(C(=O)CC(C)(C)C)CC1 (centres undefined) | -5.95
CCC(CO)NCc1ccc(-c2ccc(F)c(Cl)c2)o1 (centres undefined) | 5.24
O=C(CCN1CCCCC1)Nc1c2c(cc3c1CCC3)CCC2 | 4.29
CC1=N[C@@]2(CC[C@@H]3CN(CC(C)C)C[C@@H]32)C(=O)N1C | 3.5
CN(Cc1ccco1)[C@@H]1CN(C(=O)c2ccnnc2)C[C@@H]2CCCO[C@@H]21 | -10.5
Cc1ccc(N2CC[C@H]3[C@@H]2CCC(=O)N3CCN2CCOCC2)nn1 | -3.18
CCS(=O)(=O)N1CCC2(CN(c3cccc(C)n3)C2)C1 | 3.5
CCN1CCO[C@@H]2CN(C(=O)c3cocn3)C[C@@H]2C1 | 0.933
Cn1cc(C[C@H]2[C@H](O)CCN2CC2CC2)cn1 | -0.516
CCO[C@@H]1CO[C@@]2(CCN(Cc3ccc4c(c3)OCO4)C2)C1 | 5.53
COCCN1CCO[C@@H]2CN(C(=O)Cc3ccccc3)CC[C@@H]2C1 | 4.98
COc1ccc(CC(=O)N2CC[C@@H]3[C@H](CC2)N(C)CCS3(=O)=O)cc1 | -104
CN1CCOCC2(CCN(Cc3ccc[nH]3)CC2)C1 | 0.442
Cc1ccc(CN2C[C@@H]3CCCO[C@@H]3[C@H](N(C)Cc3ccco3)C2)o1 | 6.43
Cc1cc(CN2C[C@@H]3COC[C@]3(CN(C)C)C2)no1 | 4.81
Cc1ccc(N2CC[C@@H]3[C@@H]2CCN3C(=O)c2cscn2)nn1 | 5.38
Cc1ncsc1CN1CCn2c(COCC3CC3)cnc2C1C (centres undefined) | -1.82
Cc1cnc(CNC(=O)[C@@]23CCO[C@@H]2CCN(C2CCCC2)C3)cn1 | -110
